Data: ChEMBL document CHEMBL1781878, “Novel carbamate cholinesterase inhibitors that release biologically active amines following enzyme inhibition” (Bioorg Med Chem Lett, 2009)
Active and inactive are the calls of the source.

How the values were obtained:
Rattus norvegicus [1] = assay: Inhibition of total plasma cholinesterase in rat at 10 mg/kg, po measured 60 mins post dose; type: functional; details: 1 h
Summary of the method: (§1)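 Rats given oral saline solutions of compound at the maximum tolerated or highest tested dose; sacrificed 60 min post-dose, blood collected and processed, plasma ChE activity measured spectrophotometrically (Ellman-type). n = 4 rats per group; mean reported.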

Rattus norvegicus [2] = assay: Inhibition of total brain cholinesterase activity in rat at 10 mg/kg, po measured 30 to 180 mins post dose; type: functional
Summary of the method: (§2)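 Rats received oral saline solutions at the maximum tolerated or highest tested dose; after sacrifice, brain samples processed and total ChE activity determined spectrophotometrically versus control. n = 4 animals per group, mean given.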

[3] = Toxicity in po dosed rat assessed as maximum tolerated dose at which reversible and non-life threatening cholinergic effect observed; type: organism-based; details: in vivo
Summary of the method: (§3)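 Rats dosed orally and observed for cholinergic signs (salivation, lacrimation, fasciculations, diarrhea, seizures) and overt behaviour including locomotor stimulation. MTD defined as the dose giving clear, reversible, non-life-threatening cholinergic effects.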

Cholinesterase = Cholinesterase (Homo sapiens, UniProt P06276); assay: Inhibition of purified human plasma BuChE preincubated for 30 mins before DTNB substrate addition by spectrophotometric assay based Ellman's method
Summary of the method: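 Enzyme: human BuChE purified from serum. Modified Ellman assay. Inhibitor preincubated with enzyme 30 min at 25 °C in 10 mM Tris pH 8.0, then acetylthiocholine (0.3 mM) added; DTNB 0.33 mM final. At least five inhibitor levels plotted as Dixon plot; IC50 from x-intercept. Triplicates, two or three independent experiments.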

[4] = molecular target: Acetylcholinesterase (Homo sapiens) (UniProt P22303)
Rattus norvegicus [5] = assay: Toxicity in rat assessed as induction of seizures incidence at 5 mg/kg, po; type: organism-based; set-up: dose 5 mg/kg, route oral; details: in vivo; summary of the method: as §3
Rattus norvegicus [6] = assay: Inhibition of total plasma cholinesterase in rat at 5 mg/kg, po measured 30 to 180 mins post dose; type: functional
Summary of the method: (§4)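 Oral dosing in saline to rats; animals sacrificed at 30, 60 and 180 min; plasma and brain processed and ChE activity read spectrophotometrically. Value is mean of the three time points; n = 4 rats per group.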

Rattus norvegicus [7] = assay: Inhibition of total brain cholinesterase activity in rat at 5 mg/kg, po measured 30 to 180 mins post dose; type: functional; summary of the method: as §4
Rattus norvegicus [8] = assay: Toxicity in rat assessed as induction of diarrhea incidence at 5 mg/kg, po; type: organism-based; set-up: dose 5 mg/kg, route oral; details: in vivo; summary of the method: as §3
Rattus norvegicus [9] = assay: Toxicity in rat assessed as induction of severe fasciculation, salivation and lacrimation incidence at 5 mg/kg, po; type: organism-based; set-up: dose 5 mg/kg, route oral; details: in vivo; summary of the method: as §3
Rattus norvegicus [10] = assay: Memory enhancing effect in rat Scopolamine passive avoidance model assessed as reversal of Scopolamine-induced amnesia by measuring step-through latencies at 8 mg/kg, ip compound administered 30 mins before training and Scopolamine added 40 mins before training; type: functional, organism-based; set-up: dose 8 mg/kg
Summary of the method: (§5)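 Passive avoidance in rats: scopolamine hydrobromide 0.2 mg/kg sc 40 min before training; saline or compound ip 30 min before training. Retention test 24 h later, identical to training but without foot-shock or drug; latency to enter dark chamber recorded.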

Homo sapiens = species: Homo sapiens; assay: Selectivity index, ratio of IC50 for purified human […] to IC50 for human recombinant AChE
Summary of the method: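 Modified Ellman assay on recombinant human AChE and human serum-purified BuChE. Enzyme and inhibitor were preincubated 30 min at 25 °C in 10 mM Tris pH 8.0, then ATCh (0.3 mM) was added with DTNB (0.33 mM final). A405 was read for 5 min and initial rates compared to control. IC50s come from Dixon plots (≥5 inhibitor concentrations), triplicate, 2–3 independent runs. Selectivity is the ratio of the two IC50s.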

Rattus norvegicus [11] = assay: Inhibition of total brain cholinesterase activity in rat at >100 mg/kg, po measured 30 to 180 mins post dose; type: functional; summary of the method: as §2
Rattus norvegicus [12] = assay: Inhibition of total plasma cholinesterase in rat at >100 mg/kg, po measured 60 mins post dose; type: functional; summary of the method: as §1
Rattus norvegicus [13] = assay: Memory enhancing effect in rat Scopolamine passive avoidance model assessed as reversal of Scopolamine-induced amnesia by measuring step-through latencies at 12 mg/kg, ip compound administered 30 mins before training and Scopolamine added 40 mins before training; type: functional, organism-based; set-up: dose 12 mg/kg; summary of the method: as §5
Rattus norvegicus [14] = assay: Toxicity in rat assessed as locomotor stimulation at 100 mg/kg, po; type: organism-based; set-up: dose 100 mg/kg, route oral; details: in vivo; summary of the method: as §3
Rattus norvegicus [15] = assay: Inhibition of cholinesterase activity in rat assessed as reconstituted enzyme-mediated release of amphetamine in to plasma at 64 mg/kg, po measured 1 hr post dose; type: functional
Summary of the method: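 Rats dosed orally with test compound in saline; plasma collected 1 h post-dose and amphetamine content quantified by LC/MS/MS.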

Rattus norvegicus [16] = assay: Inhibition of total brain cholinesterase activity in rat at >64 mg/kg, po measured 30 to 180 mins post dose; type: functional; summary of the method: as §2
Rattus norvegicus [17] = assay: Inhibition of total plasma cholinesterase in rat at >64 mg/kg, po measured 60 mins post dose; type: functional; summary of the method: as §1
Rattus norvegicus [18] = assay: Inhibition of total brain cholinesterase activity in rat at 32 mg/kg, po measured 30 to 180 mins post dose; type: functional; summary of the method: as §2
Rattus norvegicus [19] = assay: Inhibition of total plasma cholinesterase in rat at 32 mg/kg, po measured 60 mins post dose; type: functional; details: 1 h; summary of the method: as §1

Acetylcholinesterase (Homo sapiens), sequence (P22303 whole entry): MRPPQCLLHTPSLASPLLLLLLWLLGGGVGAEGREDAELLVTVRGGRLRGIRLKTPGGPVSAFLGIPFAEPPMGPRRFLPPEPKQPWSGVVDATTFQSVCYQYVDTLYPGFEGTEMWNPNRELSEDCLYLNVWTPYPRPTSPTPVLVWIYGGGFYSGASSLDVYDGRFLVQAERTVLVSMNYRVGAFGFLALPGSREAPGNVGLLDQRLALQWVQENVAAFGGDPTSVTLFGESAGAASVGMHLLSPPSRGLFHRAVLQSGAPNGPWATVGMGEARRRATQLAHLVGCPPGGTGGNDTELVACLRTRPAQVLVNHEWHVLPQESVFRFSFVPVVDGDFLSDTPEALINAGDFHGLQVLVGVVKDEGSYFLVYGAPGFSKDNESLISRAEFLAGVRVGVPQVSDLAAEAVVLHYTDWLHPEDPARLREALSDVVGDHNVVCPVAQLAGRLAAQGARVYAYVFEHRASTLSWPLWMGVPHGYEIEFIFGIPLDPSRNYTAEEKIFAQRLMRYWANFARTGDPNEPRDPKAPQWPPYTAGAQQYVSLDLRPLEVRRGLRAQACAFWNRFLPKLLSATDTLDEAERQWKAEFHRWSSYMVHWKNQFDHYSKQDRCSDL
Cholinesterase, sequence (P06276 whole entry): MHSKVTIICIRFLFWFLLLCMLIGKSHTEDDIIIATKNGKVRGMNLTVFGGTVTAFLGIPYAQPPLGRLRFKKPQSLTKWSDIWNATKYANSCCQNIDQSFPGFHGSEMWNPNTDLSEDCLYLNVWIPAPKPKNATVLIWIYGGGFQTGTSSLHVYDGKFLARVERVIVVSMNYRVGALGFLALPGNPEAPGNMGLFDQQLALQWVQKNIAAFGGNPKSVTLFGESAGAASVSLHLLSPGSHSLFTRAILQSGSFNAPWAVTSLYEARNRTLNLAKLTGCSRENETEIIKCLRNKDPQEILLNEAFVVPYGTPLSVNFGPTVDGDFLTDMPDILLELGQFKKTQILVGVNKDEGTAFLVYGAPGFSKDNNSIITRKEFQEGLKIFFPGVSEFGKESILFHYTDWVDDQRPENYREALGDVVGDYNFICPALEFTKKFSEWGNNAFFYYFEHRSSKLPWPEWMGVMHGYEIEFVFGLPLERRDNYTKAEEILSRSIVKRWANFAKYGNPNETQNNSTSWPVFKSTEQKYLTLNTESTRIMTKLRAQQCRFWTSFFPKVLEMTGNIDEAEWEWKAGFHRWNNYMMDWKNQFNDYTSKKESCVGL

C[C@H](Cc1ccccc1)N(C)C(=O)Oc1cccc([C@H](C)N(C)C)c1.Cl
inhibition in vivo at 10 mg/kg (Rattus norvegicus [1]): 45%
inhibition in vivo at 10 mg/kg (Rattus norvegicus [2]): 64%
MTD [3]: 10 mg/kg
IC50 (Cholinesterase): 24.4 µM
T1/2 [4]: > 24 h

CCN(C)C(=O)Oc1cccc([C@H](C)N(C)C)c1 [RIVASTIGMINE]
Activity (Rattus norvegicus [5]): Toxic
inhibition in vivo at 5 mg/kg (Rattus norvegicus [6]): 39%
inhibition in vivo at 5 mg/kg (Rattus norvegicus [7]): 56%
Activity (Rattus norvegicus [8]): Toxic
Activity (Rattus norvegicus [9]): Toxic
T1/2 [4]: > 24 h

C[C@@H](Cc1ccccc1)NC(=O)Oc1cccc([C@H](C)N(C)C)c1.Cl
inhibition (Rattus norvegicus [10]): Active
Ratio IC50 (Homo sapiens): 14
inhibition (INH) (Rattus norvegicus [11]): 72%
inhibition (INH) (Rattus norvegicus [12]): 59%
inhibition (Rattus norvegicus [13]): Active
Activity (Rattus norvegicus [14]): Non-toxic
T1/2 [4]: 1.2 h
Activity (Rattus norvegicus [15]): 17 ng/mL

C[C@@H](c1cccc(OC(=O)N(C)[C@@H](C)Cc2ccccc2)c1)N(C)C.Cl
inhibition (INH) (Rattus norvegicus [16]): 50%
T1/2 [4]: > 24 h
inhibition (INH) (Rattus norvegicus [17]): 50%

C[C@H](Cc1ccccc1)NC(=O)Oc1cccc([C@H](C)N(C)C)c1
Ratio IC50 (Homo sapiens): 1
inhibition in vivo at 32 mg/kg (Rattus norvegicus [18]): 25%
inhibition in vivo at 32 mg/kg (Rattus norvegicus [19]): 26%
T1/2 [4]: 12 h
